From the EternaBench riboswitch data come the findings set out here.

The data set relates to MS2 coat protein. As to the kind of experiment: apparent Kd, MS2 coat protein; higher = weaker binding; RNA-MaP array; FMN 200 µM where present. In outline:
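Green signal from SNAP-549-labelled MS2 coat protein was normalised to red-channel RNA signal and to the median Fmax of control clusters. The protein was titrated from 0.7 or 1.5 nM, doubling to 3 µM, without and then with constant ligand, over designs transcribed by stalled E. coli RNA polymerase on Illumina sequencing-chip clusters, in 100 mM Tris-HCl pH 7.5, 80 mM KCl, 4 mM MgCl2, BSA, DTT, yeast tRNA and Tween-20. The apparent Kd is the median of filtered per-cluster binding-curve fits.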

Where [1] appears, read: designed as: OFF switch for flavin mononucleotide, no ligand.
The mark [2] stands for this setting: ligand present: flavin mononucleotide, designed as: OFF switch for flavin mononucleotide.
Setting [3] is: designed as: ON switch for flavin mononucleotide, no ligand.
The mark [4] stands for this setting: ligand present: flavin mononucleotide, designed as: ON switch for flavin mononucleotide.

As a reminder, the apparent Kd is a dissociation constant that holds for the conditions of the assay. “GCACCUUUAUUUGAACCGAUACGAACAUGAGGAUCACCCAUGUAGGAUAUGCUAAAAGUUGUGUUGCAGAAGGACAUUUAGUGC”: the “apparent Kd” value under setting [1] is 9.36 nM and the “apparent Kd” value under setting [2] amounted to 8.98 nM.
On the same counts, the results for “CCCUCACAUGAGGAUCACCCAUGUUAGGAUAUCUACCAGGAGCCUAAAAUGGCCCAACGGAGAAGGAACGUGCA” are 19.8 nM and 18.6 nM.
On the same counts, the results for “CCCAACGUAACGCCACGUUGAGAGCAGGAUAUUCCGCCGUGAUCUACAUGAGGAUCACCCAUGUGGAAGAAGGGCUACACAAAA” are 16.3 nM and 146 nM.
The corresponding values for “UGUGUGUGGGCAGGAUAUGCGUGAAGAUGUAUGAUGUAGUGUGAUGUAACAUGAGGAUCACCCAUGUAGAAGGGCCGGUGUGUG” are 124 nM and 129 nM.
Consider “CCUGAGUCAGGAUAUUGUACCGGCCUGAAGCCAGGCCGGCCCAAGAAGGGACAUGAGGAUCACCCAUGUGAAAA”, for which the “apparent Kd” value is, setting by setting: under setting [1], 35.9 nM; under setting [2], 73.9 nM.
For the sequence “GGUGCGUUUGUGAGGAUAUGCUGGUCCUUGGAUCCGCAGAAGGCACAUGAGGAUCACCCAUGUGGUGUCGUACC”, the “apparent Kd” value by setting is: under setting [1], 289 nM; under setting [2], 40.3 nM.
Consider “GAAUAAUUGAUCCAAUUUUACAACAUGAGGAUCACCCAUGUGCAGGAUAUCGUGUGUGUUAUAUACGAGAAGGGCAAGAACUGU”, for which the “apparent Kd” value was determined as 381 nM under setting [1] and 448 nM under setting [2].
The corresponding values for “UAUAAGUCUCAUGUAACAUGAGGAUCACCCAUGUCAUAUUGUAGAAGGAUGAUAUUAUGUAUAUCAUAGGAUAUACUAUAAGAU” are 21.2 nM and 23.3 nM.
On the same counts, the results for “AGAAAACAGGAGAAGGGCCCACGUGAACCUCCAUAUCUGCGAAACAUGAGGAUCACCCAUGUGAGGCAGGAUAUCCAAUUACUU” are 9.32 nM and 38.7 nM.
Turning to “AAAAGACAUGAGGAUCACCCAUGUGAAAACGUGCAAGGAUAUGUGUGGAAACCGUACUAUACAGAAGGUGUGUGUC”, the “apparent Kd” value is, setting by setting: under setting [3], 32 nM; under setting [4], 41.8 nM.
As for “CCAGCAAAUGUAAGGAUAUGCUGGUCCUUGGAUCAGCAGAAGGUACAUGAGGAUCACCCAUGUCGUGGAGCUGG”, the “apparent Kd” value under setting [1] is 29.4 nM and the “apparent Kd” value under setting [2] was 160 nM.
The corresponding values for “GCCCGCGCUAAGGAUAUCAGGGUUAAAAUAGUAUGAGAAGGUAGCACAUGAGGAUCACCCAUGUGUCCCUUAUG” are 16.5 nM and 17.3 nM.
Regarding “UUACUAUCACAGAAGGCUGGAUAGUAUAUAGACGGAGGAUAUGUGACAUGAGGAUCACCCAUGUUUCACCGACAUGAGGAUCAA”, the “apparent Kd” value under setting [1] is 22.5 nM and the “apparent Kd” value under setting [2] was 54.1 nM.
Regarding “UGUGUGAGACAGGAUAUGCCGGAUGAAAGGCAGGUAGAAGGGUCUACAUGAGGAUCACCCAUGUGGCCGGUUGG”, the “apparent Kd” value under setting [1] stood at 17.4 nM and the “apparent Kd” value under setting [2] came out at 18.7 nM.
On the same counts, the results for “UCGUGAAGGACAGGAUAUGGACAUGAGGAUCACCCAUGUACAUGGGAAUAUAUACUGCAUUUAUACUAGAAGGGUUACAUAAAU” are 12.8 nM and 11.2 nM.
With “GUAUUAAAGAUCCAUUUAUUCAACAUGAGGAUCACCCAUGUGCAGGAUAUCGUGUGUUUUAUAUUCGAGAAGGGCAAAUUCAUU”, the “apparent Kd” value is 44.6 nM under setting [1] and 104 nM under setting [2].
On the same counts, the results for “GGAUCGAGUGUGAGGAUAUGCUGGUCCUUGGAUCAGCAGAAGGCACAUGAGGAUCACCCAUGUGAUAUCGAUCC” are 56.1 nM and 541 nM.
On to “GUGGUCAGACAUGAGGAUCACCCAUGUGGAAUAAAUAACACACAGGAUAUCUAAUAUAAAAUAUAAGAGAAGGGUGGAUUGGUG”, for which the “apparent Kd” value is, setting by setting: under setting [3], 273 nM; under setting [4], 182 nM.
For the sequence “CCUUAGUAAGGAUAUCAGCUUAUAGAGUUGGUAAUGAGAGCUGAGAAGGUACAUGAGGAUCACCCAUGUUAGUU”, the “apparent Kd” value stood at 21.1 nM under setting [1] and 35.1 nM under setting [2].
With “GUAGCUAUUAUUAUACAUGAGGAUCACCCAUGUUACAUGUGUAAGGAUAUUGAUGUUUUUAUUAUCAAGAAGGUACUAUGCUAC”, the “apparent Kd” value runs as follows: under setting [3], 12.3 nM; under setting [4], 8.75 nM.
As to “UUUUAACAUGAGGAUCACCCAUGUGAGGAUAUCGAAAUUUAUAUUAAUAUUAAUAUAACGAGAAGGCACAUUUU”, the “apparent Kd” value came to 52 nM under setting [1] and 70.2 nM under setting [2].
The corresponding values for “AGUAGAUCAGGAUAUACGUGAAAGGUCAAAGUGUCACUACUACAUGAGGAUCACCCAUGUAGAAGGGAUCUACA” are 16.4 nM and 29.3 nM.
For the sequence “GGACGACACAUUAACAUGAGGAUCACCCAUGUCUCUUGACAUGAGGAUAUGGAUCCUAAUUGGAUCCAGAAGGCAUGGUCGUCC”, the “apparent Kd” value is 1130 nM under setting [3] and 93.5 nM under setting [4].
Turning to “UCUGCUCGAGGAUAUACAUGAGGAUCACCCAUGUAUCCCUGUAGCAUGGCCUCAGGAUGUAGAAGGCGACGCUA”, the “apparent Kd” value reads like this: under setting [1], 14.9 nM; under setting [2], 16.8 nM.
The corresponding values for “GUUAAACAUGAGGAUCACCCAUGUAAGGAUAUGCUGCGGUCGCGAUGAAGUGACUGCAGCAGAAGGUACAAUUG” are 109 nM and 75.9 nM.
For “UGUGAGUUGAUGUUAGAUAGGAGUACAUGAGGAUCACCCAUGUAGGAUAUUCAAAGACGCAGAUAGAAGAAGGACAUAGGUUUC”, the “apparent Kd” value under setting [1] turned out to be 16.1 nM and the “apparent Kd” value under setting [2] is 14.8 nM.
On the same counts, the results for “UCGGCGCGAGGAUAUACGUUUGCUUUUUAGGAUCGUUGCGUACAUGAGGAUCACCCAUGUAGAAGGCGCGCCGC” are 14.6 nM and 19.5 nM.
As for “UUGGACGUCGUAGGAUAUGUAGGAUAUUCCUACAUGAGGAUCACCCAUGUUGACAUGGAAGAAGGACAGAAGGACGAGGUCCAU”, the “apparent Kd” value came to 241 nM under setting [3] and 4.93 nM under setting [4].
As for “UAUAUAUAGUAAGGAUAUGUAUAUAUUAUAUAAACAGAAGGUACUGACAUGAGGAUCACCCAUGUUUUAGUGUGGGCAUGUAGA”, the “apparent Kd” value is, setting by setting: under setting [1], 67.8 nM; under setting [2], 98.9 nM.
The corresponding values for “GCGUUGUCAGGAUAUUAUCCGUGGACAAUAGUCAGACACGGUAAGAAGGGACAUGAGGAUCACCCAUGUCCUCA” are 17.6 nM and 27.1 nM.
The corresponding values for “UUUUGGCAUGUAGGAUAUGGGUCCGAUUAGGAUUUAGAAGGACAUGAGGAUCACCCAUGUGCAUUUAAUUGGUCUUUUUUUUUU” are 102 nM and 133 nM.
The corresponding values for “UUCCUCGUUGUGAGGAUAUCGUCCGGGUUUUGUUACGAGAAGGCACAUGAGGAUCACCCAUGUUACUUGAUGUU” are 19 nM and 64 nM.
Consider “CAGUACUGAGGAUAUACAUGAGGAUCACCCAUGUGUUCCAGCUAGGAAACGAGCAAAAGUAGAAGGCAGUACUG”, for which the “apparent Kd” value under setting [1] stood at 21.9 nM and the “apparent Kd” value under setting [2] is 282 nM.
Turning to “GGGUACAUCGGAGGAUAUCAUGUAAAUACAUGAGGAUCACCCAUGUCGAUGGAGACAUCGGAGAUUCAGAAGGCCGAUGUACCG”, the “apparent Kd” value under setting [3] amounted to 108 nM and the “apparent Kd” value under setting [4] worked out at 35.5 nM.
With “CCGUUACAUGAGGAUCACCCAUGUGAGGAUAUCGAUGUAACUAGCAGCGUGCGGGACUCGAGAAGGCACUUGGC”, the “apparent Kd” value under setting [1] came out at 104 nM and the “apparent Kd” value under setting [2] amounted to 75.2 nM.
The corresponding values for “GGGCUGGGAGGAUAUUCAUUGGGAAACAUGAGGAUCACCCAUGUGAUAUAAGGGAAAUCCGGAGAAGGCUCGGUUC” are 18.1 nM and 18.8 nM.
“CACCGUUACCUAGGAUAUAGUACAUGAGGAUCACCCAUGUAAUAAAUGAGAAUUUCGGAUGUAUGCUAGAAGGAGGAAAUCGGC”: the “apparent Kd” value was found to be 39 nM under setting [1] and 40.2 nM under setting [2].
For the sequence “GCUUCUUAAUUUCAAACUUACGAUUCAGAAGGUGAAUUUUACACAUGAGGAUCACCCAUGUUACUCAAGGAUAUGAUUUGACUA”, the “apparent Kd” value worked out at 18.7 nM under setting [3] and 14 nM under setting [4].
As to “CCGAUAAGGAGAGGAUAUGGACAUGAGGAUCACCCAUGUACAUGGGAAUAUAUACUGAAUUUUUACUAGAAGGCUUACAUAAAU”, the “apparent Kd” value under setting [1] stood at 15.6 nM and the “apparent Kd” value under setting [2] turned out to be 12.6 nM.
“AGUUAAUAUCGAGGAUAUCCUCUGAAACAUGAGGAUCACCCAUGUAGAAUGGGAGAAGGCGAUAUUAACAGCAUGUUACAUGCA”: the “apparent Kd” value came to 111 nM under setting [3] and 48.6 nM under setting [4].
For the sequence “CAGUAGAUCCGAGGAUAUACAAUCCGGAAACGGUACAUGAGGAUCACCCAUGUAGAAGGCGGAUCUACAGGUACUAAAGUACCC”, the “apparent Kd” value turned out to be 5.99 nM under setting [1] and 7.8 nM under setting [2].
On the same counts, the results for “GUGCGGUAGGAGAAGGACGGAGGCUUCUUUUCAUACAUGAGGAUCACCCAUGUAGGAUAUCCUACCUCACGCGGCCUACUUCUG” are 5.22 nM and 5.06 nM.
On the same counts, the results for “ACAGCGUGAGGAUAUACAUGAGGAUCACCCAUGUGUGGCAGGUUAUCCUGUCAUAAGUGUAGAAGGCACGCUGU” are 44.4 nM and 93.9 nM.
The corresponding values for “UCAUUUCUGUUAGGAUAUUAAAACAUGACGAUACAUGAGGAUCACCCAUGUUAAGAAGGAACAAAUACAUAUAAUGCAAUGUUC” are 12.5 nM and 10.7 nM.
“AACGCGUCAGGAUAUGCCAUAAAUUACCUAGUACGACCAUAGCAGAAGGGACAUGAGGAUCACCCAUGUAAAUA”: the “apparent Kd” value under setting [1] was determined as 40.5 nM and the “apparent Kd” value under setting [2] turned out to be 28.3 nM.
The corresponding values for “AGAUGUACCUAGGAUAUCCGUCUUAUUGGACUAGGAGAAGGAGGUACAUGAGGAUCACCCAUGUAUGACUCCUG” are 11.5 nM and 14 nM.
Regarding “UUACCUUAUGAGAAGGCGAUCAUGAAACAUGAUCGAGGAUAUCAUGUAAACAUGAGGAUCACCCAUGUAUGGGUAUUAUGGUAA”, the “apparent Kd” value worked out at 213 nM under setting [3] and 28.5 nM under setting [4].
With “CAAUUCUGAGGAUAUCGAUUUUUGUACAUGAGGAUCACCCAUGUCCUUUUUAUUUAAUCCCGAGAAGGCAGUGUAU”, the “apparent Kd” value turned out to be 23.3 nM under setting [1] and 26.1 nM under setting [2].
